The source made the active and inactive calls.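 How the source made its calls, unless noted: active means NADPH fluorescence slope more negative than the mean of all samples by about 3 SD, 99.7% confidence; inactive means the rest.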
Legend:
[1] = inhibitors of TNFa-induced NFkB p65 translocation, primary screen, imaging, HUVEC, MLSMR starter and 10KST1 sets (AID 438;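 active means inhibition above 20% together with a positive visual image hit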;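 further: compound added about 3h40 before a 20 min TNFalpha stimulation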;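 on inhibition: signal is the nuclear over cytoplasmic p65 intensity ratio per well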); conditions: HUVEC TNFa-induced p65 nuclear translocation; cell count: measured here: nuclei count (cytotoxicity indicator), at 2.08 µM; inhibition: at 2 µM, stronger effect = higher value, 0% TNFa-plus-vehicle, 100% no-TNFa wells
[2] = reduction of polyQ htt aggregates in cells – imaging, exon1htt(103Q)mCFP cells, high-content imaging, primary screen (AID 483;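 active means visual image review flags a hit and inhibition of aggregation exceeds 20%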;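 further: compound exposure lasted 3 days before fixation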;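 on nuclei count: percent of the per-plate median nuclei count of sample wells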); conditions: exon1htt(103Q)mCFP cell line, aggregate imaging, at 2 µM; inhibition of aggregation: stronger effect = higher value; nuclei count: measured here: cell count, toxicity
[3] = endothelial E-selectin expression blockers – imaging, HUVEC, immunofluorescence, MLSMR starter and 10KST1 sets, primary screen (AID 487;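 active means visually confirmed hit in the image check and inhibition above 20%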;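 on inhibition: signal is fraction of cell area covered by stained E-selectin grains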;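 on nuclei count: 100% = median nuclei count of all wells on the same plate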); conditions: HUVEC TNFalpha-induced E-selectin immunofluorescence imaging, at 2 µM; inhibition: stronger effect = higher value; nuclei count: measured here: cell number, toxicity
[4] = molecular target: Voltage-gated potassium channel subunit beta-2 (Rattus norvegicus) (UniProt P62483); experiment: inhibitors of rat Kvbeta2 reductase activity – biochemical, NADPH fluorescence, primary screen (AID 622;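 active means fluorescence slope higher than the sample average by over 3 SD, cut at about -0.22 in these data, passing the limit was not always enough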;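 further: slope of raw intensity against log time taken from 70 to 1610 s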); conditions: recombinant KvBeta, 4-cyanobenzaldehyde reduction, at 10 µM, stronger effect = higher value
Sequence of Voltage-gated potassium channel subunit beta-2 (Rattus norvegicus) (P62483 whole entry, looked up): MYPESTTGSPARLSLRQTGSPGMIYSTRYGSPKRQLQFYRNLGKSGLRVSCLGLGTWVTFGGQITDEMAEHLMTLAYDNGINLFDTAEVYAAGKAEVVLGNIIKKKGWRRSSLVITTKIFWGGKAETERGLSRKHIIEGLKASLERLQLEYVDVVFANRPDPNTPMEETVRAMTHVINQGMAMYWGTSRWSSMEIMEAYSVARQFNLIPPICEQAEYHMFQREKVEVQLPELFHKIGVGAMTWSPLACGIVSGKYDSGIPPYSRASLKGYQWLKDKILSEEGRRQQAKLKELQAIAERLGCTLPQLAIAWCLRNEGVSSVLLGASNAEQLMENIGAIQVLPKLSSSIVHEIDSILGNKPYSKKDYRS

[5] = molecular target: Voltage-gated potassium channel subunit beta-2 (Rattus norvegicus) (UniProt P62483); experiment: enhancers of rat Kvbeta2 NADPH turnover – biochemical, NADPH fluorescence, primary screen (AID 623); conditions: Recombinant KvBeta, NADPH fluorescence decrease slope, 10 min; at 10 µM; stronger effect = lower value;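 further: fluorescence intensity change per second fitted from 20 to 320 s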
[6] = molecular target: Muscarinic acetylcholine receptor M4 (Homo sapiens) (UniProt P08173); experiment: M4-linked GIRK flux change, two-sided – cell-based, HEK293 M4/GIRK, thallium flux, BTC-AM, M4 allosteric agonist project, primary screen (AID 625;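 active means fluorescence slope after compound addition differing from the mean of all tested samples at 99.7% confidence, mostly higher but some lower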;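 further: thallium influx through GIRK channels coupled to M4 in HEK293 cells with BTC-AM dye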); conditions: at 10 µM, actives lie on both sides
Sequence of Muscarinic acetylcholine receptor M4 (Homo sapiens) (P08173 whole entry, looked up): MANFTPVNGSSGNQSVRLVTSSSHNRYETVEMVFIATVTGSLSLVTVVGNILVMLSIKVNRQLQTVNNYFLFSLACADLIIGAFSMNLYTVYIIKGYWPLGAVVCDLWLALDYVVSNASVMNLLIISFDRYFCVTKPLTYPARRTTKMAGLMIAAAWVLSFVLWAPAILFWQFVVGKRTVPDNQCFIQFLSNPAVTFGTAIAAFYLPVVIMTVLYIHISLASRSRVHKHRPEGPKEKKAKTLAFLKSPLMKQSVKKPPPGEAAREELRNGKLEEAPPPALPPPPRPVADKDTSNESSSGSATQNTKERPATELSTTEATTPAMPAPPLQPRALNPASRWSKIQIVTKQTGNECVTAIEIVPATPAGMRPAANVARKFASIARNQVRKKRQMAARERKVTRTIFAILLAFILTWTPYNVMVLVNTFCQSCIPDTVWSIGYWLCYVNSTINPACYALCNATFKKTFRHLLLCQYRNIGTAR
Outline: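 Material: HEK293 cells with M4 receptor and GIRK channels; Times: cells overnight at 37 °C, BTC-AM loading 1 h, reads 2 min total; Technique: kinetic BTC-AM fluorescence sampled at 1 Hz, 10 s pre-addition baseline; Read-out basis: slope over 15–24 s of trace normalized to starting intensity; Controls: carbachol positive, DMSO negative.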

[7] = blockers of RIG-like receptor reporter activation – cell-based, Sendai virus stimulus, luciferase, 10K MLSCN set, TLR/RLR signaling modifier project, primary screen (AID 602276;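 active means inhibition at or above 50% at 10 µM; inactive means inhibition below 50%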;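 further: firefly luciferase from ISG56 promoter only with Renilla not read in this screen; 0% = Sendai virus plus DMSO and 100% = medium plus DMSO without virus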); conditions: HEK293 RL24 IRF3 luciferase reporter, at 10 µM, stronger effect = higher value
[8] = TLR3 IRF3 reporter activation blockers – cell-based, poly I:C stimulus, luciferase, 10K MLSCN set, primary screen (AID 602277;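 active means inhibition of the reporter signal at or above 50%; inactive means inhibition below 50%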); conditions: HEK293-TLR3 RL24 IRF3 luciferase reporter, at 10 µM, stronger effect = higher value

Cc1csc(NC(=O)c2cccc(S(=O)(=O)N3CCCCC3)c2)n1
cell count [1]: 352 | inhibition [1]: 7.4% (inactive) | inhibition of aggregation [2]: -9.9% (inactive) | nuclei count [2]: 96.8% | inhibition [3]: -30.5% (inactive) | nuclei count [3]: 109% | fluorescence slope [4]: -0.587 (inactive) | NADPH fluorescence slope [5]: -3e-05 (inactive) | fluorescence slope [6]: 0.00964 (inactive) | inhibition [7]: -5.34% (inactive) | inhibition [8]: 16.9% (inactive)

COCCOc1nc2ccccc2nc1C
cell count [1]: 351 | inhibition [1]: 5.2% (inactive) | inhibition of aggregation [2]: 8.5% (inactive) | nuclei count [2]: 87.8% | inhibition [3]: -5.9% (inactive) | nuclei count [3]: 104% | fluorescence slope [4]: -0.615 (inactive) | NADPH fluorescence slope [5]: -2.4e-05 (inactive) | fluorescence slope [6]: 0.00668 (inactive) | inhibition [7]: 16.4% (inactive) | inhibition [8]: 2.62% (inactive)

CCCn1c(NCc2cc(C)ccc2O)nc2ccccc21
cell count [1]: 369 | inhibition [1]: 1.4% (inactive) | inhibition of aggregation [2]: 4.3% (inactive) | nuclei count [2]: 82.1% | inhibition [3]: -16.5% (inactive) | nuclei count [3]: 49.2% | fluorescence slope [4]: -0.522 (inactive) | NADPH fluorescence slope [5]: 6.3e-06 (inactive) | fluorescence slope [6]: 0.00499 (inactive) | inhibition [7]: 18.7% (inactive) | inhibition [8]: 19.5% (inactive)

COCCn1c(-c2ccc(OC)c(OC)c2)nc2ccccc21
cell count [1]: 247 | inhibition [1]: -1.1% (inactive) | inhibition of aggregation [2]: 28.5% (inactive) | nuclei count [2]: 85.8% | inhibition [3]: 16.7% (inactive) | nuclei count [3]: 77.6% | fluorescence slope [4]: -0.536 (inactive) | NADPH fluorescence slope [5]: -3.2e-05 (inactive) | fluorescence slope [6]: 0.00485 (inactive) | inhibition [7]: -2.29% (inactive) | inhibition [8]: 11% (inactive)

O=C1COc2ccc(C(=O)NCc3ccco3)cc2N1
cell count [1]: 668 | inhibition [1]: -0.8% (inactive) | inhibition of aggregation [2]: -4.2% (inactive) | nuclei count [2]: 79.6% | inhibition [3]: 85.2% (active) | nuclei count [3]: 82.3% | fluorescence slope [4]: -0.575 (inactive) | NADPH fluorescence slope [5]: -3.7e-05 (inactive) | fluorescence slope [6]: 0.00601 (inactive) | inhibition [7]: -3.82% (inactive) | inhibition [8]: 9.4% (inactive)

COc1ccc(NC(=O)CCNC(=O)Cn2ccc3ccccc3c2=O)c(OC)c1
cell count [1]: 707 | inhibition [1]: -8.4% (inactive) | inhibition of aggregation [2]: 22.3% (inactive) | nuclei count [2]: 101% | inhibition [3]: -39.3% (inactive) | nuclei count [3]: 115% | fluorescence slope [4]: -0.331 (inactive) | NADPH fluorescence slope [5]: -5.9e-05 (inactive) | fluorescence slope [6]: 0.00839 (inactive) | inhibition [7]: 14.4% (inactive) | inhibition [8]: 15.6% (inactive)

CN(C)C(=O)C12CCC(C)(c3nc4ccccc4nc31)C2(C)C (stereo not drawn)
cell count [1]: 504 | inhibition [1]: -6.5% (inactive) | inhibition of aggregation [2]: -24% (inactive) | nuclei count [2]: 97% | inhibition [3]: -59.3% (inactive) | nuclei count [3]: 112% | fluorescence slope [4]: -0.492 (inactive) | NADPH fluorescence slope [5]: -2e-05 (inactive) | fluorescence slope [6]: 0.00404 (inactive) | inhibition [7]: -7.12% (inactive) | inhibition [8]: -15.4% (inactive)

CC(C)NC(=O)CSc1nnc(-c2ccc(C(C)(C)C)cc2)n1C
cell count [1]: 563 | inhibition [1]: -16% (inactive) | inhibition of aggregation [2]: -4.3% (inactive) | nuclei count [2]: 96.8% | inhibition [3]: 8% (inactive) | nuclei count [3]: 117% | fluorescence slope [4]: -0.465 (inactive) | NADPH fluorescence slope [5]: 5.2e-06 (inactive) | fluorescence slope [6]: 0.00698 (inactive) | inhibition [7]: 4.36% (inactive) | inhibition [8]: 1.25% (inactive)

COc1ccccc1N1CCN(C(=O)c2ccc3nc(-c4ccco4)c(-c4ccco4)nc3c2)CC1
cell count [1]: 570 | inhibition [1]: -15.9% (inactive) | inhibition of aggregation [2]: 5.2% (inactive) | nuclei count [2]: 136% | inhibition [3]: -44.3% (inactive) | nuclei count [3]: 115% | fluorescence slope [4]: -0.324 (inactive) | NADPH fluorescence slope [5]: 3.6e-06 (inactive) | fluorescence slope [6]: 0.005 (inactive) | inhibition [7]: 16.2% (inactive) | inhibition [8]: 8.44% (inactive)

C=C(C)c1cccc(C(C)(C)NC(=O)Nc2ncccn2)c1
cell count [1]: 472 | inhibition [1]: -4.3% (inactive) | inhibition of aggregation [2]: 1.6% (inactive) | nuclei count [2]: 106% | inhibition [3]: -0.4% (inactive) | nuclei count [3]: 99.6% | fluorescence slope [4]: -0.601 (inactive) | NADPH fluorescence slope [5]: -1.1e-05 (inactive) | fluorescence slope [6]: 0.00622 (inactive) | inhibition [7]: -42.4% (inactive) | inhibition [8]: 98.6% (active)

Cc1cc(C)c2c(n1)sc1c(N3CCOCC3)ncnc12
cell count [1]: 301 | inhibition [1]: -4.9% (inactive) | inhibition of aggregation [2]: -151% (inactive) | nuclei count [2]: 0.6% | inhibition [3]: -61.4% (inactive) | nuclei count [3]: 121% | fluorescence slope [4]: -0.305 (inactive) | NADPH fluorescence slope [5]: -6.3e-05 (inactive) | fluorescence slope [6]: 0.00639 (inactive) | inhibition [7]: 5.74% (inactive) | inhibition [8]: -3.16% (inactive)

COc1ccc(CC(=O)OCc2nnc(C3COc4ccccc4O3)o2)cc1OC (stereo not drawn)
cell count [1]: 440 | inhibition [1]: -1.1% (inactive) | inhibition of aggregation [2]: -0.3% (inactive) | nuclei count [2]: 91.8% | inhibition [3]: -48% (inactive) | nuclei count [3]: 85.8% | fluorescence slope [4]: -0.405 (inactive) | NADPH fluorescence slope [5]: 1.8e-05 (inactive) | fluorescence slope [6]: 0.00765 (inactive) | inhibition [7]: 7.17% (inactive) | inhibition [8]: 9.19% (inactive)

Cc1cccc2cc(C#N)c(NCCNC(=O)NC3CCCCC3)nc12
cell count [1]: 463 | inhibition [1]: -5.1% (inactive) | inhibition of aggregation [2]: -41% (inactive) | nuclei count [2]: 85.8% | inhibition [3]: -40.3% (inactive) | nuclei count [3]: 176% | fluorescence slope [4]: -0.471 (inactive) | NADPH fluorescence slope [5]: -0.000184 (inactive) | fluorescence slope [6]: 0.00443 (inactive) | inhibition [7]: -2.87% (inactive) | inhibition [8]: 1.15% (inactive)

— PubChem BioAssay
